# Assay results from PubChem BioAssay.
# Active and inactive are the calls of the source.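 Rule for the calls, unless noted: active = inhibition at or above 50% at 10 µM; inactive = inhibition below 50%.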
# Key:
# [1] = inhibitors of TNFa-induced NFkB p65 translocation, primary screen, imaging, HUVEC, MLSMR starter and 10KST1 sets (AID 438;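 active = inhibition above 20% together with a positive visual image hit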;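 note: compound added about 3h40 before a 20 min TNFalpha stimulation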;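 for inhibition: signal is the nuclear over cytoplasmic p65 intensity ratio per well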); conditions: HUVEC TNFa-induced p65 nuclear translocation; cell count: measured here: nuclei count (cytotoxicity indicator), at 2.08 µM; inhibition: at 2 µM, stronger effect = higher value, 0% TNFa-plus-vehicle, 100% no-TNFa wells
# [2] = reduction of polyQ htt aggregates in cells – imaging, exon1htt(103Q)mCFP cells, high-content imaging, primary screen (AID 483;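 active = visual image review flags a hit and inhibition of aggregation exceeds 20%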;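 note: compound exposure lasted 3 days before fixation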;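 for nuclei count: percent of the per-plate median nuclei count of sample wells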); conditions: exon1htt(103Q)mCFP cell line, aggregate imaging, at 2 µM; inhibition of aggregation: stronger effect = higher value; nuclei count: measured here: cell count, toxicity
# [3] = endothelial E-selectin expression blockers – imaging, HUVEC, immunofluorescence, MLSMR starter and 10KST1 sets, primary screen (AID 487;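 active = visually confirmed hit in the image check and inhibition above 20%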;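 for inhibition: signal is fraction of cell area covered by stained E-selectin grains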;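 for nuclei count: 100% = median nuclei count of all wells on the same plate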); conditions: HUVEC TNFalpha-induced E-selectin immunofluorescence imaging, at 2 µM; inhibition: stronger effect = higher value; nuclei count: measured here: cell number, toxicity
# [4] = molecular target: Voltage-gated potassium channel subunit beta-2 (Rattus norvegicus) (UniProt P62483); assay: inhibitors of rat Kvbeta2 reductase activity – biochemical, NADPH fluorescence, primary screen (AID 622;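 active = fluorescence slope higher than the sample average by over 3 SD, cut at about -0.22 in these data, passing the limit was not always enough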;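 note: slope of raw intensity against log time taken from 70 to 1610 s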); conditions: recombinant KvBeta, 4-cyanobenzaldehyde reduction, at 10 µM, stronger effect = higher value
# Voltage-gated potassium channel subunit beta-2 (Rattus norvegicus), sequence (P62483 whole entry, looked up): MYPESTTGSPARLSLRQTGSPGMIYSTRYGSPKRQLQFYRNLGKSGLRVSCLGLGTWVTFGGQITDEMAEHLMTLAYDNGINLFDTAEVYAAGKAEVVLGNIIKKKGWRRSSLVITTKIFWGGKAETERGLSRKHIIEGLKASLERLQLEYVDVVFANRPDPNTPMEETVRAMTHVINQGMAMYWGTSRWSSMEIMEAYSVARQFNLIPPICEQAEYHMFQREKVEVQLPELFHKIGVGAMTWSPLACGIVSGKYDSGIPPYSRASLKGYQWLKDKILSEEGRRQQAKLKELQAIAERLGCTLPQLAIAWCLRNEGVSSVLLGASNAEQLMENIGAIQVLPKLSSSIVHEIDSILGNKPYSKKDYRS
# [5] = molecular target: Voltage-gated potassium channel subunit beta-2 (Rattus norvegicus) (UniProt P62483); assay: enhancers of rat Kvbeta2 NADPH turnover – biochemical, NADPH fluorescence, primary screen (AID 623;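 active = NADPH fluorescence slope more negative than the mean of all samples by about 3 SD, 99.7% confidence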;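 note: fluorescence intensity change per second fitted from 20 to 320 s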); conditions: Recombinant KvBeta, NADPH fluorescence decrease slope, 10 min; at 10 µM; stronger effect = lower value
# [6] = molecular target: Alpha-2C adrenergic receptor (Homo sapiens) (UniProt P18825); assay: compounds altering alpha2C-coupled GIRK flux – cell-based, HEK293 alpha2C/GIRK1/2, thallium flux, primary screen (AID 624;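 active = fluorescence slope after compound addition differing from the mean of all screened samples at 99.7% confidence, in either direction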;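 note: slope of fluorescence ratio to pre-addition baseline per second over 15 to 24 s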); conditions: thallium flux BTC fluorescence, at 10 µM, actives lie on both sides
# Alpha-2C adrenergic receptor (Homo sapiens), sequence (P18825 whole entry, looked up): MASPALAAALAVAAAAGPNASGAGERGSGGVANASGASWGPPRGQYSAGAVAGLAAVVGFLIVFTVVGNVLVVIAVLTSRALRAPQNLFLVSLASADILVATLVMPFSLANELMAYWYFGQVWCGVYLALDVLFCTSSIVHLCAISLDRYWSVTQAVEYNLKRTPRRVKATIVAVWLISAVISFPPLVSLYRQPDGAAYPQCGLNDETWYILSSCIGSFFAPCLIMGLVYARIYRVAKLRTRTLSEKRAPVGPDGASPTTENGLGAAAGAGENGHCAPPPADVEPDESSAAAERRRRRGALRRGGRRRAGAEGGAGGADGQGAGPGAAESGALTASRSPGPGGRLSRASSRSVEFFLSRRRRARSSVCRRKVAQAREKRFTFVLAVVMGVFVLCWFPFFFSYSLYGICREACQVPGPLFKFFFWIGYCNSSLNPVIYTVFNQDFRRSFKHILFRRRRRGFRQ
# [7] = inhibitors of larval lipid processing in zebrafish, primary screen, whole organism, PED6 fluorescence, gall bladder and intestine (AID 686;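 active = a full or partial loss of lipid-probe fluorescence in the fish gall bladder, intestine or both, judged by eye; inactive = no fluorescence loss, or compound toxic to the fish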;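 note: larvae 5 to 7 days old with five fish per well; signal comes from phospholipase A2 cleavage of quenched PED6 carried via bile; overnight exposure to compound and PED6 before scoring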); conditions: Zebrafish larvae PED6 lipid processing, fluorescence scoring; screened at 20 µM (by protocol)
# Summary of the method: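 System: live zebrafish larvae aged 5-7 days, whole organism; measure: graded gall bladder and intestinal fluorescence inhibition per well; incubation: overnight exposure; reagent: ingested quenched lipid PED6 at 100 nM; signal: By-eye fluorescence microscopy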
# [8] = blockers of RIG-like receptor reporter activation – cell-based, Sendai virus stimulus, luciferase, 10K MLSCN set, TLR/RLR signaling modifier project, primary screen (AID 602276); conditions: HEK293 RL24 IRF3 luciferase reporter, at 10 µM, stronger effect = higher value;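 note: firefly luciferase from ISG56 promoter only with Renilla not read in this screen; 0% = Sendai virus plus DMSO and 100% = medium plus DMSO without virus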
# [9] = TLR3 IRF3 reporter activation blockers – cell-based, poly I:C stimulus, luciferase, 10K MLSCN set, primary screen (AID 602277;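 active = inhibition of the reporter signal at or above 50%; inactive = inhibition below 50%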); conditions: HEK293-TLR3 RL24 IRF3 luciferase reporter, at 10 µM, stronger effect = higher value
Compound,cell count [1],inhibition [1],inhibition of aggregation [2],nuclei count [2] [%],inhibition [3],nuclei count [3] [%],fluorescence slope [4],NADPH fluorescence slope [5],slope [6],outcome [7],inhibition [8],inhibition [9]
COc1ccc(OC)c(N(CC(=O)Nc2cccnc2)S(=O)(=O)c2ccc(OC)c(OC)c2)c1,722,7.9% (inactive),-6.2% (inactive),97,-37.3% (inactive),94.1,-0.456 (inactive),-5.3e-05 (inactive),0.00497 (inactive),inactive,18.6% (inactive),21.4% (inactive)
O=C1c2ccccc2C(=O)N1c1cccc(-c2nc3ccccc3o2)c1,464,7.6% (inactive),4% (inactive),104,-175% (inactive),130,-0.384 (inactive),-5.2e-05 (inactive),0.00482 (inactive),inactive,2.66% (inactive),4.23% (inactive)
COCCCN1C(=O)C(=O)/C(=C(/O)c2ccc(OC)cc2)C1c1ccc(O)c(OC)c1 (centres undefined),499,-14.9% (inactive),-10% (inactive),101,25.3% (inactive),98.6,-0.39 (inactive),-2.6e-05 (inactive),0.00521 (inactive),inactive,4.25% (inactive),-6.14% (inactive)
CCOC(=O)N1CCC(NC(=O)Cn2cc3c(n2)CCC(C)C3)CC1 (centres undefined),420,-11.9% (inactive),0.7% (inactive),108,-5.4% (inactive),101,-0.479 (inactive),1.7e-05 (inactive),0.0047 (inactive),inactive,-10.4% (inactive),-9.33% (inactive)
COc1ccc(CNc2oc(-c3cccc4ccccc34)nc2C#N)cc1,570,-3.4% (inactive),8.1% (inactive),86.3,56.8% (inactive),86.1,-0.183 (inactive),6.8e-06 (inactive),0.00641 (inactive),inactive,4.97% (inactive),7.07% (inactive)
COc1ccc(Cl)cc1NC(=O)CSc1nncn1-c1cccnc1,391,-10.2% (inactive),25.6% (inactive),58.8,60.5% (active),93.1,-0.296 (inactive),1.5e-05 (inactive),0.00524 (inactive),inactive,15.1% (inactive),22.7% (inactive)
O=C(Nc1ccccc1)N(CCCN1CCOCC1)Cc1cc2cc3c(cc2[nH]c1=O)OCCO3,390,8% (inactive),20.1% (inactive),70.5,-24.2% (inactive),98.3,-0.412 (inactive),-4.1e-05 (inactive),0.00525 (inactive),inactive,-3.35% (inactive),8.69% (inactive)
Cc1cc(C(=O)COC(=O)CCc2nc3ccccc3s2)c(C)n1C,170,-10.5% (inactive),14.2% (inactive),108,-16% (inactive),96,-0.454 (inactive),-3.3e-05 (inactive),0.00538 (inactive),inactive,16.3% (inactive),7.6% (inactive)
c1ccc2c(SCc3cn4cccnc4n3)ncnc2c1,553,-14.3% (inactive),0.5% (inactive),109,6.3% (inactive),93.9,-0.341 (inactive),-5.7e-05 (inactive),0.00553 (inactive),inactive,3.66% (inactive),-0.28% (inactive)
COc1ccc(NC(=O)CSc2nc(C)cc(C(F)(F)F)n2)cc1,648,-3.3% (inactive),8.8% (inactive),95.3,-1% (inactive),92.8,-0.418 (inactive),-2.1e-05 (inactive),0.00507 (inactive),inactive,14.9% (inactive),18.5% (inactive)
CN1C(=O)c2oc3ccccc3c(=O)c2C1c1ccccn1 (centres undefined),404,5.4% (inactive),-16.4% (inactive),106,-28.5% (inactive),87.5,-0.437 (inactive),-4.2e-05 (inactive),0.00452 (inactive),inactive,18% (inactive),12% (inactive)
Cc1cc(C(=O)N2CCCc3ccccc32)no1,312,-4.5% (inactive),13% (inactive),77.3,-10.5% (inactive),89.2,-0.39 (inactive),-4.1e-06 (inactive),0.00507 (inactive),inactive,-8.74% (inactive),-14.5% (inactive)
CN(CC(=O)Nc1cccnc1)S(=O)(=O)c1cc(Cl)ccc1Cl,448,12.5% (inactive),-7.7% (inactive),101,-44.8% (inactive),98.2,-0.468 (inactive),-1.6e-06 (inactive),0.00566 (inactive),inactive,-8.87% (inactive),-13.1% (inactive)
CCc1n[nH]c2c1C(=O)CC(C)(C)C2,438,-5.8% (inactive),4.8% (inactive),97.7,19.5% (inactive),110,-0.382 (inactive),-5e-05 (inactive),0.00556 (inactive),inactive,-8.61% (inactive),-7.25% (inactive)
Brc1ccc2ncnc(Nc3ccc(N4CCOCC4)cc3)c2c1,534,-13.2% (inactive),8.9% (inactive),106,29.5% (inactive),84.4,-0.375 (inactive),-5.5e-05 (inactive),0.00328 (inactive),inactive,16.4% (inactive),1.52% (inactive)
O=C(c1cnc2sccn2c1=O)N1CCc2ccccc2C1,438,-3% (inactive),4.4% (inactive),86.1,-376% (inactive),102,-0.398 (inactive),-5.3e-05 (inactive),0.00452 (inactive),inactive,-4.13% (inactive),99% (active)
CCCCCc1nnc(NC(=O)Cc2cccs2)s1,325,3.8% (inactive),-1.3% (inactive),93.5,-23.7% (inactive),95.6,-0.412 (inactive),-5.9e-05 (inactive),0.00431 (inactive),inactive,11.9% (inactive),1.2% (inactive)
CC(C)c1cc(C(=O)Nc2cccnc2)no1,250,-2.8% (inactive),-12.9% (inactive),103,-9.6% (inactive),115,-0.398 (inactive),-6.1e-05 (inactive),0.00525 (inactive),inactive,-22.1% (inactive),-67.3% (inactive)
COc1ccc(Cl)cc1N1CCN(CCNC(=O)Nc2ccccc2C)CC1,353,0.6% (inactive),-3.4% (inactive),108,-3.8% (inactive),111,-0.452 (inactive),-1.3e-05 (inactive),0.00435 (inactive),inactive,21.9% (inactive),8.13% (inactive)
O=C(Nc1ccc(-c2nc3ncccc3o2)cc1)c1ccc(Br)o1,340,25.6% (inactive),-3.8% (inactive),89.7,8.6% (inactive),100,-0.125 (active),-3.3e-06 (inactive),0.00525 (inactive),inactive,-28.6% (inactive),-98.2% (inactive)
C1CCN=C(Nc2nc3c(s2)CCCC3)CC1,432,7.3% (inactive),-10.9% (inactive),118,8.7% (inactive),110,-0.413 (inactive),-3.8e-05 (inactive),0.00517 (inactive),inactive,-23.9% (inactive),-50% (inactive)
COCCN1C=C(C(=O)OC)C(c2cc3c(cc2Br)OCO3)C(C(=O)OC)=C1,629,-7.8% (inactive),1.1% (inactive),112,48.4% (inactive),46.8,-0.377 (inactive),-6e-05 (inactive),0.00391 (inactive),inactive,13.3% (inactive),20.6% (inactive)
CC1CCCCC1NC(=O)COc1ccc(-n2cnnn2)cc1 (centres undefined),508,6.8% (inactive),5.2% (inactive),81.6,-175% (inactive),108,-0.449 (inactive),-7.6e-05 (inactive),0.00588 (inactive),inactive,6.84% (inactive),25.1% (inactive)
CCOC(=O)CC(=O)CSc1nc(-c2cccnc2)ccc1C#N,908,11.4% (inactive),-23.5% (inactive),87.2,-90.5% (inactive),128,-0.0463 (active),-1.8e-05 (inactive),0.013 (active),inactive,-15.8% (inactive),-33.1% (inactive)
O=C(NCc1ccco1)c1cc2sccc2n1Cc1ccccc1,455,5% (inactive),8.8% (inactive),114,-33.7% (inactive),110,-0.463 (inactive),5.4e-05 (inactive),0.00405 (inactive),inactive,-19.7% (inactive),-28.5% (inactive)
Nc1cc(N)nc(SCc2ccccc2)n1,371,1.1% (inactive),6.6% (inactive),103,-26.1% (inactive),108,-0.499 (inactive),1.3e-05 (inactive),0.00402 (inactive),inactive,-47.8% (inactive),-101% (inactive)
Cc1occc1-c1nnc(SCC(=O)N2CCOCC2)n1Cc1ccco1,382,3% (inactive),-5.6% (inactive),82.5,-41% (inactive),107,-0.371 (inactive),-5e-05 (inactive),0.00496 (inactive),inactive,8.29% (inactive),12.6% (inactive)
